Test results reported in the RNAGym collection of RNA variant scans (doi:10.1126/science.aae0568).
This sample holds only a part of the variants without activity.

B1: tRNA (parent)
chain: GUUCCGUUGGCGUAAUGGUAACGCGUCUCCCUCCUAAGGAGAAGACUGCGGGUUCGAGUCCCGUACGGAACG

Variants of: B1
Experiment: yeast fitness relative to wild type (ratio to wild type); higher = fitter; tRNA-Arg(CCU), competitive growth, 37 C, YPD
Summary of the method: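 For this measurement, the tRNA-Arg(CCU) gene was varied by chemical synthesis at a 3% per-site mutation rate across 69 sites, and each variant was placed at the native genomic locus in Saccharomyces cerevisiae. The pooled strains went through a 24-hour competition in YPD at 37°C in six parallel replicates, with amplicons from start and end populations read by 100-nucleotide paired-end sequencing. Darwinian fitness relative to wild type followed from the change in each genotype's frequency. Genotypes needed ≥ 100 starting reads, and estimates < 0.5 were set to 0.5.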

| Variant | yeast fitness |
| --- | --- |
| GUUCCGUUGGCGUAAACGUAACGCGUCUCCCUCCUAAGGAGAUGCAUGCGGGUUCGAGUCCGGUACGGAACG [U16A G17C A43U A45C C46A C62G] | ≤ 0.5 |
| GUUCCAUUGGCGUAAUGGUAACGCGUCUCCCUCCUAAGGAGAAGACAGCGGGUUCGUGUCCCGUACGGAACG [G6A U47A A57U] | ≤ 0.5 |
| GUUCCGCUGGCGUAAUGGUAACGCGUCUCCCUCCUAAGGAGCAGACUGCGGGUUUGAGUCCCGUACGGAACG [U7C A42C C55U] | ≤ 0.5 |
| GUUCCGUUGGCGUAAUGGUAACGCGUCUCCCUCCUAAGCGGAAGACUCCGGGUUCGAGUCCCGUACGGAACG [G39C A40G G48C] | ≤ 0.5 |
| GUUCGGUUCGCGUAAUGGUAACGCGUCUCCCUCCUAAGGAGAAGACUGCGGGUUCGAGUCCCGUACAGAACG [C5G G9C G67A] | ≤ 0.5 |
| GUUCCGUUGGCGUAAUGGUAACGCGUCUCCCUCCUAAGGAGCAGACGGCGGGUUCGAGUCCCGUACGGAACG [A42C U47G] | 0.607 |
| GGUCCGUUGGCGUAAUGGUAACGCGUCUACCUCCUAAGGUGAAGACUGCGGGUUCGAGUCCCGUACGGAACG [U2G C29A A40U] | ≤ 0.5 |
| GUUACGUUGGCGUAAUGGUAACGCGUGUCCCUCGUAUGGAGAAGACUGCGGGUUCGAGUCCCGAACGGAACG [C4A C27G C34G A37U U64A] | ≤ 0.5 |
| GUUACGUUGGCGUAAUGGUCACGCGUCUCCCUCAUAAGCAGAUGACUGCGGGUUCGAGUCCCGUACGGAACG [C4A A20C C34A G39C A43U] | 0.512 |
| GUUUCGUUGGCGUAAUGGUAACGCGUCUCCCUCCUAAGGAGAAGACUGAGGGUUCGAGUCCCGUAUGGAACG [C4U C49A C66U] | 0.612 |
| GUGCCGUUGGCGUAAUGGUAACGUGUCUCCCUCCUAAGGAGAAGACUGCGGGUUCGAAACCCGUUCGGAACG [U3G C24U G58A U59A A65U] | 0.514 |
| GUUCCGUUGGCGUAAUGGUAACGCGUCUCCCUCCUAAGGAAAAGGCUGCGGGUUCAAGUCCCGUACGGAACG [G41A A45G G56A] | 0.582 |
| GUUCGGUUGGCGUAAUGGUAACGCGUCUCCCUCCUAAGGAGAAGACUGCGGGUUCGAGUCCCGUAAGGGCCG [C5G C66A A69G A70C] | ≤ 0.5 |
| GUUACGUUGGCGUAAUGGUAACGCGUCUCCCUCCUAAGGAGAUGACUGCGGGUUCGAGUCCCGUACGGAACG [C4A A43U] | 0.841 |
| GUUCCGUUGGCGUAAUGGUAACGCGUCUCCCUACUAAGCAGAAGACUGUGGGUACGAGUCCCGUACGGAACG [C33A G39C C49U U54A] | ≤ 0.5 |
| GUUCCGUUGGCGCAAUGGUAACGGGACUCCCUCCUAAGGAGAAGACUGCGGGUUGGAGUCCCGUAAGGAACG [U13C C24G U26A C55G C66A] | 0.561 |
| GUUCCGUUGGCGUAAUGGAAACGCGCCUCACUCCUAAGGAGAAGACUGCGGGUUCGAGUCCCGUACUGAACG [U19A U26C C30A G67U] | ≤ 0.5 |
| GUUCCGUUGGCGUAAUGGUAGCGCGUCUCCCUCCUAUGGAGAAGACUGCGGGUUCGAGUCCCGUAUGGAACG [A21G A37U C66U] | ≤ 0.5 |
| GUUCCGUUGGGGUAUUGGUAACGGGUCUCCCUCCUAAGGGGAAGACUGCGGGUUCGAGUCCCGUACGGAACG [C11G A15U C24G A40G] | ≤ 0.5 |

| Variant | yeast fitness |
| --- | --- |
| GUUCCGUUGGAGUAAUGGUAACCCGUCUCCCGCAUAAGGAGAAGACUGCGGGUUCGAGUCCCGUACGGAACG [C11A G23C U32G C34A] | ≤ 0.5 |
| GUUCCGUUGGCGUAAUGGUAACGCGUCUCCCUCCUAAGGAGAAGACUGCGGGUCCGAGUCCCGUACAGAACG [U54C G67A] | 0.817 |
| GUCCCGUUGGCGUAAUGGUAACGCGUCUCCCUGCUAAGGAGAAGACUGCGGGUUCGAGUCCCGUACGGCACG [U3C C33G A69C] | 0.621 |
| GGUCCGUUGGCGUAAUGGUAACGCGUCUCCUUCCUAAGGAGAAGACUGCAGGUUCGAGUUCCGUACGGAACG [U2G C31U G50A C60U] | ≤ 0.5 |
| GUUUCGUUGGCGUAAUGGUAACGCGUCUCCCUCCUAAGGAGAAGACUGCGGGUUCGAGCCACGUACGGAACG [C4U U59C C61A] | ≤ 0.5 |
| GUUCCGUUGGCGUAAUGGUAACGCGUCUUCCUACUAACGAGAAGACUGCGGGUUCGAGUCCCGUACGGAACG [C29U C33A G38C] | 0.638 |
| GUUCCGUUGGCGUAAUGGUACGGCGUCUCCCUCCUAAGGAGAAGACUGCGGGUUCGAGUCCCGUACGGAACG [A21C C22G] | 0.564 |
| GUUCCGUAGCCGUAAUGGUAACGCGUCUCCCUCCUAAGGAGAAGACUGCGGGUUCGAGUCCCGUAUGGAACG [U8A G10C C66U] | ≤ 0.5 |
| GUUCCGUUGGCGUAAUGGUAACGCGUCUCCCUCCUAAGGAGAAGACUGCGGGUUCGAGUCCCUUACGGAACG [G63U] | 0.825 |
| GUUCCGUUGGCGUAGUGGUAACGCGUCUCCCUCCUAAGGAGAAAACUGCCGGUUCGAGUUCCGUACGGAGCG [A15G G44A G50C C60U A70G] | ≤ 0.5 |
| GUUCCGUCGGCGUAAUGGUAACGCGUUUCCCACCUAAGGAGAAGACUGCGGGUUCGAGUCCCGUAUCGAACG [U8C C27U U32A C66U G67C] | ≤ 0.5 |
| GUUACGUUGGCGUAAUGGUACCGCGUCUCCCUCCUAAGCAGAAGACUGGGGGUUCGAGUCCCGUACGGAACG [C4A A21C G39C C49G] | 0.511 |
| GUUCCGUUGGAGUAAUGGUAGCGCGUCUCCCUCCUAAGGAGAAGACUGCGGGUUGGAGUCCAGUACGGAACG [C11A A21G C55G C62A] | ≤ 0.5 |
| GUUCCGUUGGCGUAAUGGUAAGGCGUCUCCCUCCUGAGGAGAAGAUUGCGGGUUCGAGUCCCGUACGGAACG [C22G A36G C46U] | 0.709 |
| GUUCCGUUGGCGUAAUGGUAACCCGUCUCCCUCCUAAGGACAAGACUGCGGGUUCGAGUCCCGUAUGGAACG [G23C G41C C66U] | ≤ 0.5 |
| GUUCCGUUGGCGUAAUGGUAACGCGUCUCCCUCCUAAGGAGAAGUCUGCGGGUUCGAGUCCGGUGCGGAACG [A45U C62G A65G] | 0.913 |
| GUUCCGUAGCCGUAAUGGUUACGCGUCUCCCUCCUAAGGAUAAGACUGCGGGUUCGAGUCCUGUACGCAACG [U8A G10C A20U G41U C62U G68C] | 0.799 |
| GUUCCGUUGGCGUAAUGGUAACGCGUUUCCCUCCUAAGGAGAUGACUGCGGGUUGGAGUCCCGUACGGAACG [C27U A43U C55G] | 0.544 |
| GUUCAGUUGGCGUAAUGGUAACGCGACUCCCUCCUAAGGAGAAGACUGCGGGUUCGAGUCCCGUAAGGAACG [C5A U26A C66A] | ≤ 0.5 |
